{"source": "ChEMBL document CHEMBL1129955", "about": "“Structure-activity relationships of alkyl- and alkoxy-substituted 1,4-dihydroquinoxaline-2,3-diones: potent and systemically active antagonists for the glycine site of the NMDA receptor” (J Med Chem, 1997)", "key": {"[1]": {"target": "Glutamate receptor ionotropic, NMDA 1 (Rattus norvegicus, UniProt P35439)", "assay": "Potency for the N-methyl-D-aspartate glutamate receptor 1 glycine site by displacement of [3H]5,7-dichlorokynurenic acid (DCKA) binding in rat brain cortical membranes.", "format": "cell membranes, Membrane"}, "[2]": {"assay": "Partition coefficient (logP)", "format": "physicochemical", "conditions": "octanol/water"}, "[3]": {"species": "Mus musculus", "assay": "Anticonvulsant activity was measured by mouse maximal electroshock (MES) assay.", "format": "functional", "procedure,_shortened": "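Mice; compounds dissolved in 0.05 M Tris, given iv; tested at peak activity 2 min after injection (one compound with slower onset tested at 15 min). Maximal electroshock seizure protection scored; ED50 by Litchfield and Wilcoxon analysis.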"}, "[4]": {"target": "T1, Glutamate receptor ionotropic, AMPA (Rattus norvegicus) (UniProt P19491+P19492+P19493+P19490)", "assay": "Dissociation constant(Kb) for Ionotropic glutamate receptor AMPA as inhibition of currents activated by 10 uM AMPA in Xenopus oocytes expressing rat cerebral cortex poly(A)+ RNA", "format": "functional, cell-based", "conditions": "Oocyte"}, "[5]": {"assay": "Selectivity index for the inhibition of NMDA receptors was estimated by dividing Kb AMPA by Kb NMDA"}, "[6]": {"target": "T1, Glutamate receptor ionotropic, AMPA (Rattus norvegicus)", "assay": "Dissociation constant(Kb) for Ionotropic glutamate receptor AMPA was determined from inhibition of currents activated by 10(uM) AMPA in Xenopus oocytes expressing rat cerebral cortex poly(A)+ RNA", "format": "functional, cell-based", "conditions": "Oocyte"}}}
{"smiles": "CCc1c(Cl)cc2nc(O)c(O)nc2c1[N+](=O)[O-]", "values": [{"measurement": "IC50", "setting": "[1]", "value": 130, "unit": "nM"}]}
{"smiles": "O=c1[nH]c2cc(Cl)c(Cl)c([N+](=O)[O-])c2[nH]c1=O", "note": "[LICOSTINEL]", "values": [{"measurement": "logP", "setting": "[2]", "value": 0.21}, {"measurement": "ED50", "setting": "[3]", "value": 4, "unit": "mg/kg"}, {"measurement": "IC50", "setting": "[1]", "value": 5.9, "unit": "nM"}]}
{"smiles": "COc1cc2[nH]c(=O)c(=O)[nH]c2c(O)c1OC", "values": [{"measurement": "IC50", "setting": "[1]", "value": 17000, "unit": "nM"}]}
{"smiles": "O=c1[nH]c2cc3ccccc3cc2[nH]c1=O", "values": [{"measurement": "IC50", "setting": "[1]", "value": 16000, "unit": "nM"}]}
{"smiles": "Cc1c(C#N)cc2[nH]c(=O)c(=O)[nH]c2c1[N+](=O)[O-]", "values": [{"measurement": "IC50", "setting": "[1]", "value": 73, "unit": "nM"}]}
{"smiles": "O=[N+]([O-])c1c(OCCCc2ccccc2)c(F)cc2nc(O)c(O)nc12", "values": [{"measurement": "IC50", "setting": "[1]", "value": 4000, "unit": "nM"}]}
{"smiles": "COc1c(Cl)cc2[nH]c(=O)c(=O)[nH]c2c1[N+](=O)[O-]", "values": [{"measurement": "IC50", "setting": "[1]", "value": 150, "unit": "nM"}]}
{"smiles": "CCc1cc2[nH]c(=O)c(=O)[nH]c2cc1Cl", "values": [{"measurement": "IC50", "setting": "[1]", "value": 1400, "unit": "nM"}]}
{"smiles": "CCOc1c(F)cc2nc(O)c(O)nc2c1[N+](=O)[O-]", "values": [{"measurement": "IC50", "setting": "[1]", "value": 3600, "unit": "nM"}]}
{"smiles": "Oc1nc2cc3c(cc2nc1O)OCO3", "values": [{"measurement": "IC50", "setting": "[1]", "value": "> 100000", "unit": "nM"}]}
{"smiles": "CCc1cc2[nH]c(=O)c(=O)[nH]c2cc1CC", "values": [{"measurement": "IC50", "setting": "[1]", "value": 1800, "unit": "nM"}]}
{"smiles": "O=c1[nH]c2cc3c(c([N+](=O)[O-])c2[nH]c1=O)CCC3", "values": [{"measurement": "IC50", "setting": "[1]", "value": 3100, "unit": "nM"}]}
{"smiles": "CCc1cc2[nH]c(=O)c(=O)[nH]c2c([N+](=O)[O-])c1CC", "values": [{"measurement": "IC50", "setting": "[1]", "value": 160, "unit": "nM"}]}
{"smiles": "N#Cc1cc([N+](=O)[O-])c2[nH]c(=O)c(=O)[nH]c2c1", "values": [{"measurement": "IC50", "setting": "[1]", "value": 2800, "unit": "nM"}]}
{"smiles": "Cc1c(Br)cc2nc(O)c(O)nc2c1[N+](=O)[O-]", "values": [{"measurement": "logP", "setting": "[2]", "value": 0.61}, {"measurement": "ED50", "setting": "[3]", "value": 2, "unit": "mg/kg"}, {"measurement": "IC50", "setting": "[1]", "value": 8.7, "unit": "nM"}]}
{"smiles": "CCc1cc2nc(O)c(O)nc2c([N+](=O)[O-])c1Br", "values": [{"measurement": "logP", "setting": "[2]", "value": 1.04}, {"measurement": "ED50", "setting": "[3]", "value": 11, "unit": "mg/kg"}, {"measurement": "IC50", "setting": "[1]", "value": 82, "unit": "nM"}]}
{"smiles": "CCSc1c(Cl)cc2nc(O)c(O)nc2c1[N+](=O)[O-]", "values": [{"measurement": "IC50", "setting": "[1]", "value": 640, "unit": "nM"}]}
{"smiles": "Oc1nc2cc3c(cc2nc1O)CCC3", "values": [{"measurement": "IC50", "setting": "[1]", "value": 15000, "unit": "nM"}]}
{"smiles": "Cc1c(Cl)cc2nc(O)c(O)nc2c1[N+](=O)[O-]", "values": [{"measurement": "Kb", "setting": "[4]", "value": 3500, "unit": "nM"}, {"measurement": "ED50", "setting": "[3]", "value": 1.2, "unit": "mg/kg"}, {"measurement": "Selectivity index", "setting": "[5]", "value": 440}]}
{"smiles": "CCCCOc1c(F)cc2nc(O)c(O)nc2c1[N+](=O)[O-]", "values": [{"measurement": "IC50", "setting": "[1]", "value": 4300, "unit": "nM"}]}
{"smiles": "Oc1cc2nc(O)c(O)nc2cc1O", "values": [{"measurement": "IC50", "setting": "[1]", "value": "> 100000", "unit": "nM"}]}
{"smiles": "Cc1cc([N+](=O)[O-])c2[nH]c(=O)c(=O)[nH]c2c1", "values": [{"measurement": "IC50", "setting": "[1]", "value": 9300, "unit": "nM"}]}
{"smiles": "O=[N+]([O-])c1c2c(cc3nc(O)c(O)nc13)CCC2", "values": [{"measurement": "Kb", "setting": "[6]", "value": 17000, "unit": "nM"}, {"measurement": "Selectivity index", "setting": "[5]", "value": 20}]}
{"smiles": "Cc1cc2nc(O)c(O)nc2c([N+](=O)[O-])c1Cl", "values": [{"measurement": "logP", "setting": "[2]", "value": 0.44}, {"measurement": "ED50", "setting": "[3]", "value": 1.9, "unit": "mg/kg"}, {"measurement": "IC50", "setting": "[1]", "value": 45, "unit": "nM"}]}
{"smiles": "COc1cc2[nH]c(=O)c(=O)[nH]c2cc1OC", "values": [{"measurement": "IC50", "setting": "[1]", "value": 17000, "unit": "nM"}]}
{"smiles": "O=[N+]([O-])c1c(Br)c(Br)cc2nc(O)c(O)nc12", "values": [{"measurement": "logP", "setting": "[2]", "value": 0.74}, {"measurement": "ED50", "setting": "[3]", "value": 7.3, "unit": "mg/kg"}, {"measurement": "IC50", "setting": "[1]", "value": 20, "unit": "nM"}]}
{"smiles": "COc1c(F)cc2[nH]c(=O)c(=O)[nH]c2c1[N+](=O)[O-]", "values": [{"measurement": "IC50", "setting": "[1]", "value": 1900, "unit": "nM"}]}
{"smiles": "Cc1cc2nc(O)c(O)nc2c([N+](=O)[O-])c1C", "values": [{"measurement": "logP", "setting": "[2]", "value": 0.58}, {"measurement": "Kb", "setting": "[4]", "value": 3100, "unit": "nM"}, {"measurement": "ED50", "setting": "[3]", "value": 2.6, "unit": "mg/kg"}, {"measurement": "IC50", "setting": "[1]", "value": 29, "unit": "nM"}, {"measurement": "Selectivity index", "setting": "[5]", "value": 79}]}
{"smiles": "Cc1c(C#N)cc2nc(O)c(O)nc2c1[N+](=O)[O-]", "values": [{"measurement": "Kb", "setting": "[6]", "value": 590, "unit": "nM"}, {"measurement": "Selectivity index", "setting": "[5]", "value": 20}]}
{"smiles": "Nc1c(F)cc2nc(O)c(O)nc2c1[N+](=O)[O-]", "values": [{"measurement": "IC50", "setting": "[1]", "value": 11000, "unit": "nM"}]}
{"smiles": "COc1cc2[nH]c(=O)c(=O)[nH]c2c(OC(C)=O)c1OC", "values": [{"measurement": "IC50", "setting": "[1]", "value": 53000, "unit": "nM"}]}
{"smiles": "CCc1cc2nc(O)c(O)nc2c([N+](=O)[O-])c1Cl", "values": [{"measurement": "logP", "setting": "[2]", "value": 0.92}, {"measurement": "ED50", "setting": "[3]", "value": 4.5, "unit": "mg/kg"}, {"measurement": "IC50", "setting": "[1]", "value": 29, "unit": "nM"}]}
{"smiles": "Cc1cc2nc(O)c(O)nc2cc1Cl", "values": [{"measurement": "IC50", "setting": "[1]", "value": 780, "unit": "nM"}]}
{"smiles": "COc1cc2nc(O)c(O)nc2cc1Br", "values": [{"measurement": "IC50", "setting": "[1]", "value": 1000, "unit": "nM"}]}
{"smiles": "Cc1c(F)cc2nc(O)c(O)nc2c1[N+](=O)[O-]", "values": [{"measurement": "logP", "setting": "[2]", "value": 0.08}, {"measurement": "ED50", "setting": "[3]", "value": 1.8, "unit": "mg/kg"}, {"measurement": "IC50", "setting": "[1]", "value": 95, "unit": "nM"}]}
{"smiles": "COc1c(Br)cc2[nH]c(=O)c(=O)[nH]c2c1[N+](=O)[O-]", "values": [{"measurement": "IC50", "setting": "[1]", "value": 64, "unit": "nM"}]}
{"smiles": "Cc1c(Cl)cc2nc(O)c(O)nc2c1N", "values": [{"measurement": "IC50", "setting": "[1]", "value": 150, "unit": "nM"}]}
{"smiles": "Cc1c(Cl)cc2[nH]c(=O)c(=O)[nH]c2c1[N+](=O)[O-]", "values": [{"measurement": "logP", "setting": "[2]", "value": 0.49}, {"measurement": "IC50", "setting": "[1]", "value": 4.7, "unit": "nM"}]}
{"smiles": "Cc1cc2[nH]c(=O)c(=O)[nH]c2cc1C", "values": [{"measurement": "IC50", "setting": "[1]", "value": 3300, "unit": "nM"}]}
